For data set [1], the system named is S. aureus. The data set can be described thus: Resistance acquisition assay. It counts as cell-based, Staphylococcus aureus. Particulars: second assay, concentration kept constant (half of the initial MIC), 30 days.
Data set [2] relates to S. aureus bacterial strain ATCC25923. The experiment in a line: In vivo hernia mesh infection model. Details: species or system New Zealand white rabbits. Particulars: rabbit, 14 days after surgery. In short, it runs like this:
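Rabbit mesh-implant infection model; anaesthesia im 15 min pre-surgery with ketamine (70 mg kg), diazepam and chlorpromazine (1.5 mg kg⁻¹ each). S. aureus ATCC25923 was grown on LB agar 24 h, 37 °C, then overnight in LB and diluted in 0.9 % saline to a target 10^6 CFU.mL⁻¹. At 14 days animals were xylazine-sedated (im), CO₂-euthanised; implant fragments examined by light microscopy and SEM.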

As to Poly(L-arginine) [PAR30], in data set [1], the “increase of relative MIC” value is “strongly stable”.

In the case of `CN(C)[C@@H]1C(O)=C(C(N)=O)C(=O)[C@@]2(O)C(O)=C3C(=O)c4c(O)cccc4[C@@](C)(O)[C@H]3C[C@@H]12` [tetracycline], in data set [1], the “increase of relative MIC” value is “around 3 times”.

`[H]/N=C(\N/C(=N/[H])NCCCCCCNC(=N)NC(=N)Nc1ccc(Cl)cc1)Nc1ccc(Cl)cc1` [CHX, Chlorhexidine]: in data set [2], the “inflammatory reaction (histology)” value is “moderate inflammatory reaction”; the “macroscopic observations at necropsy compared with uncoated mesh” value is “less purulent material, weak hypervascularization, and better tissue integration”. In addition, the “skin fistula, necrosis, or edema at necropsy” value in data set [2] (n = 7 per group) was “no animal developed skin fistula, necrosis, or edema”. The “bacteria presence in tissue (histology, S. aureus immunolabeling)” value in data set [2] (qualitative) is reported as “not recorded or noticeably reduced”.

The record behind these values is paper PMC11364137 (Materials Today Bio, 2024).
